{"data": "Experimental data pooled from the literature", "Palmitoyl-protein thioesterase 1": "Palmitoyl-protein thioesterase 1 (Homo sapiens, UniProt P50897)", "Transmembrane protease serine 6": "Transmembrane protease serine 6 (Homo sapiens, UniProt Q8IU80)", "note": "Compare with care: the assays were run in different laboratories."}
{"target": "Palmitoyl-protein thioesterase 1", "read-out": "enzyme activity", "mode": "inhibitor", "tested at": "125 µM", "endpoint": "inhibition", "value": "9.21%", "Compound": "O=C([O-])CCCCCCCNC(=O)c1ccccc1O.[Na+]"}
{"target": "Protein kinase C delta type (PRKCD, Homo sapiens, UniProt Q05655)", "read-out": "binding", "technique": "competition with immobilised ligand", "tested at": "1 µM", "endpoint": "remaining binding", "value": "100%", "Compound": "C=CC(=O)N1CCC(COCC(=O)N2CCN(c3nc(-c4cnc(N)nc4C(F)F)nc(N4CCOC[C@@H]4C)n3)CC2)CC1"}
{"target": "Transmembrane protease serine 6", "read-out": "enzyme activity", "mode": "inhibitor", "tested at": "0.1 µM", "endpoint": "remaining activity", "value": "6%", "Compound": "N=C(N)NCCC[C@H](NC(=O)[C@H](CC1CCCCC1)NC(=O)[C@H](Cc1cscn1)NC(=O)CCc1ccccc1)C(=O)c1nc2ccccc2s1"}
{"target": "Palmitoyl-protein thioesterase 1", "read-out": "enzyme activity", "mode": "inhibitor", "tested at": "125 µM", "endpoint": "inhibition", "value": "29%", "Compound": "O=C1OCCN1/N=C/c1ccc([N+](=O)[O-])o1"}
{"target": "SRSF protein kinase 3 (SRPK3, Homo sapiens, UniProt Q9UPE1)", "read-out": "binding", "technique": "competition with immobilised ligand", "tested at": "10 µM", "endpoint": "remaining binding", "value": "96%", "Compound": "Cc1cc([C@@H](C)Nc2ccccc2C(=O)O)c2nc(N3CCC(F)(F)CC3)c(C#N)c(=O)n2c1"}
{"target": "Cyclin-dependent kinase 6, with cyclin D2 (CDK6, Homo sapiens, UniProt Q00534)", "read-out": "enzyme activity", "mode": "inhibitor", "technique": "radiometric", "tested at": "1 µM", "endpoint": "remaining activity", "value": "92%", "Compound": "CNc1ncc2c(/C=C/C(=O)N3CCC(OC)CC3)nn(Cc3cccc(C(F)(F)F)c3)c2n1"}
{"target": "Transmembrane protease serine 6", "read-out": "enzyme activity", "mode": "inhibitor", "tested at": "0.1 µM", "endpoint": "remaining activity", "value": "77%", "Compound": "N=C(N)NCCC[C@H](NC(=O)[C@H](CC1CC1)NC(=O)[C@H](Cc1cscn1)NC(=O)CCc1ccccc1)C(=O)c1nc2ccccc2s1"}
{"target": "Muscle, skeletal receptor tyrosine-protein kinase (MUSK, Homo sapiens, UniProt O15146)", "read-out": "enzyme activity", "mode": "inhibitor", "tested at": "1 µM", "endpoint": "remaining activity", "value": "113%", "Compound": "COc1cc(-c2cncc3c2CN(C)Cc2cc(N4CCNCC4)ccc2-3)cc(OC)c1OC"}
{"target": "Transmembrane protease serine 6", "read-out": "enzyme activity", "mode": "inhibitor", "tested at": "0.1 µM", "endpoint": "remaining activity", "value": "19%", "Compound": "CC(C)C[C@@H](C(=O)N[C@@H](CCCNC(=N)N)C(=O)c1nc2ccccc2s1)N(C)C(=O)[C@H](Cc1cscn1)NC(=O)CCc1ccccc1"}
{"target": "Palmitoyl-protein thioesterase 1", "read-out": "enzyme activity", "mode": "inhibitor", "tested at": "125 µM", "endpoint": "inhibition", "value": "1.07%", "Compound": "O=C(CCCN1CC=C(n2c(=O)[nH]c3ccccc32)CC1)c1ccc(F)cc1"}
